Reference: ChEMBL document CHEMBL3407471, “Development of potent inhibitors of pyocyanin production in Pseudomonas aeruginosa” (J Med Chem, 2015)
Each block holds one molecule with its values, some of them ahead of it. Active and inactive are the calls of the source. Unless noted, the calls are words filed in the database; no cut-off is given here.

Experiments:
[1] = test system: Pseudomonas aeruginosa; experiment: Inhibition of quorum sensing activity in wild-type Pseudomonas aeruginosa PA14 assessed as inhibition of pyocyanin production at 100 uM by spectrophotometry relative to control; format: functional
Procedure, shortened: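 Wild-type P. aeruginosa PA14 cultures exposed to compound at 100 μM. Pyocyanin read as absorbance at 695 nm. Efficacy scaled so that wild-type pyocyanin level = 0% and absorbance equal to background medium = 100%.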

[2] = test system: Pseudomonas aeruginosa; experiment: Antimicrobial activity against wild-type Pseudomonas aeruginosa PA14; format: functional
[3] = test system: Pseudomonas aeruginosa; experiment: Inhibition of quorum sensing activity in wild-type Pseudomonas aeruginosa PA14 assessed as inhibition of pyocyanin production by spectrophotometry relative to control; format: functional
Procedure, shortened: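 Pyocyanin produced by wild-type PA14, read by absorbance at 695 nm, across a range of compound levels. IC50 derived from the dose–response.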

[4] = test system: Escherichia coli; experiment: Agonist activity at LasR in Escherichia coli at 100 uM
[5] = test system: Escherichia coli; experiment: Agonist activity at RhlR in Escherichia coli at 100 uM
[6] = test system: Escherichia coli; experiment: Antagonist activity at LasR in Escherichia coli assessed as reduction of AHL-induced GFP production at 100 uM
[7] = test system: Escherichia coli; experiment: Antagonist activity at RhlR in Escherichia coli assessed as reduction of AHL-induced GFP production at 100 uM
[8] = Effect on pyocyanin oxidation state in cell free culture fluid up to 17 hrs by spectrophotometry; format: ADME
Procedure, shortened: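 Cell-free culture fluids already containing pyocyanin incubated with compound, to test for a change in pyocyanin oxidation state independent of its production.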

[9] = test system: Escherichia coli; experiment: Competitive binding to LasR in Escherichia coli at 100 to 500 uM
Procedure, shortened: (§1)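 Competition format: compound at 100 μM and 500 μM combined with increasing amounts of the receptor's native AHL (LasR or RhlR). Receptor response compared with a DMSO control.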

[10] = test system: Escherichia coli; experiment: Competitive binding to RhlR in Escherichia coli at 100 to 500 uM; procedure, shortened: as §1
[11] = test system: Pseudomonas aeruginosa; experiment: Antibiofilm activity against wild-type static Pseudomonas aeruginosa PA14 at 100 uM by spectrophotometry; format: functional
[12] = test system: Pseudomonas aeruginosa; experiment: Inhibition of pyocyanin production in wild-type Pseudomonas aeruginosa PA14 assessed as down regulation of PA14_35160 relative to control; format: functional
Procedure, shortened: (§2)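 Wild-type PA14 cultures treated with compound, and a DMSO-treated culture served as control. RNA extracted and analysed by microarray. Genes counted as changed when expression differed by more than 2-fold.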

[13] = test system: Pseudomonas aeruginosa; experiment: Inhibition of pyocyanin production in wild-type Pseudomonas aeruginosa PA14 assessed as down regulation of PA14_16310 relative to control; format: functional; procedure, shortened: as §2
[14] = test system: Pseudomonas aeruginosa; experiment: Inhibition of pyocyanin production in wild-type Pseudomonas aeruginosa PA14 assessed as down regulation of mexH relative to control; format: functional; procedure, shortened: as §2
[15] = test system: Pseudomonas aeruginosa; experiment: Inhibition of pyocyanin production in wild-type Pseudomonas aeruginosa PA14 assessed as down regulation of mexI relative to control; format: functional; procedure, shortened: as §2
[16] = test system: Pseudomonas aeruginosa; experiment: Inhibition of pyocyanin production in wild-type Pseudomonas aeruginosa PA14 assessed as down regulation of mexG relative to control; format: functional; procedure, shortened: as §2
[17] = test system: Pseudomonas aeruginosa; experiment: Inhibition of pyocyanin production in wild-type Pseudomonas aeruginosa PA14 assessed as down regulation of opmD relative to control; format: functional; procedure, shortened: as §2
[18] = test system: Pseudomonas aeruginosa; experiment: Inhibition of pyocyanin production in wild-type Pseudomonas aeruginosa PA14 assessed as down regulation of PA14_21530 relative to control; format: functional; procedure, shortened: as §2
[19] = test system: Pseudomonas aeruginosa; experiment: Inhibition of pyocyanin production in wild-type Pseudomonas aeruginosa PA14 assessed as down regulation of PA14_22320 relative to control; format: functional; procedure, shortened: as §2
[20] = test system: Pseudomonas aeruginosa; experiment: Inhibition of pyocyanin production in wild-type Pseudomonas aeruginosa PA14 assessed as down regulation of ahpF relative to control; format: functional; procedure, shortened: as §2
[21] = test system: Pseudomonas aeruginosa; experiment: Inhibition of pyocyanin production in wild-type Pseudomonas aeruginosa PA14 assessed as down regulation of trxB2 relative to control; format: functional; procedure, shortened: as §2
[22] = test system: Pseudomonas aeruginosa; experiment: Inhibition of pyocyanin production in wild-type Pseudomonas aeruginosa PA14 assessed as down regulation of katA relative to control; format: functional; procedure, shortened: as §2
[23] = test system: Pseudomonas aeruginosa; experiment: Inhibition of pyocyanin production in wild-type Pseudomonas aeruginosa PA14 assessed as down regulation of PA14_03090 relative to control; format: functional; procedure, shortened: as §2
[24] = test system: Pseudomonas aeruginosa; experiment: Inhibition of pyocyanin production in wild-type Pseudomonas aeruginosa PA14 assessed as down regulation of PA14_58040 relative to control; format: functional; procedure, shortened: as §2
[25] = test system: Pseudomonas aeruginosa; experiment: Inhibition of pyocyanin production in wild-type Pseudomonas aeruginosa PA14 assessed as down regulation of PA14_51830 relative to control; format: functional; procedure, shortened: as §2
[26] = test system: Pseudomonas aeruginosa; experiment: Inhibition of pyocyanin production in wild-type Pseudomonas aeruginosa PA14 assessed as down regulation of katB relative to control; format: functional; procedure, shortened: as §2
[27] = test system: Pseudomonas aeruginosa; experiment: Inhibition of pyocyanin production in wild-type Pseudomonas aeruginosa PA14 assessed as down regulation of fumC relative to control; format: functional; procedure, shortened: as §2

- IC50 [3]: 4.4 µM
- Activity [4]: inactive
- Activity [5]: inactive
- Activity [6]: inactive
- Activity [7]: inactive
SMILES: CCCCCCCCCCCC(=O)Nc1ccnc(F)c1
- Efficacy [1]: 70%
- Activity [2]: inactive

- IC50 [3]: 6.3 µM
- Activity [4]: inactive
- Activity [5]: inactive
- Activity [6]: inactive
- Activity [7]: inactive
SMILES: O=C(CCCCCOc1cccc(F)c1)Nc1ccnc(C(F)(F)F)c1
- Efficacy [1]: 103%
- Activity [2]: inactive

- IC50 [3]: 0.16 µM
- Stability [8]: Stable
- Activity [4]: inactive
- Activity [5]: inactive
- Activity [6]: inactive
- Activity [7]: inactive
SMILES: CCCCCCCCCC(=O)CC(=O)Nc1ccncc1
- Efficacy [1]: 63%
- Activity [2]: inactive

- IC50 [3]: 2.7 µM
- Activity [4]: inactive
- Activity [5]: inactive
- Activity [6]: inactive
- Activity [7]: inactive
- Activity [9]: inactive
- Activity [10]: inactive
SMILES: O=C(CCCCCOc1cccc(Br)c1)Nc1ccnc(C(F)(F)F)c1
- Efficacy [1]: 99%
- Activity [2]: inactive
- Activity [11]: inactive
- fold change (FC) [12]: 4.93
- fold change (FC) [13]: 3.27
- fold change (FC) [14]: 2.93
- fold change (FC) [15]: 2.84
- fold change (FC) [16]: 2.68
- fold change (FC) [17]: 2.5
- fold change (FC) [18]: 44.39
- fold change (FC) [19]: 35.99
- fold change (FC) [20]: 33.03
- fold change (FC) [21]: 27.79
- fold change (FC) [22]: 20.8
- fold change (FC) [23]: 14.35
- fold change (FC) [24]: 5.67
- fold change (FC) [25]: 5.6
- fold change (FC) [26]: 4.15
- fold change (FC) [27]: 2.71

SMILES: CCCCCCCCCCCC(=O)Nc1ccc2oc3c(c2c1)CCCC3
- Efficacy [1]: 6.1%
- Activity [2]: inactive

SMILES: COc1cc(NC(=O)CCCCCOc2cccc(Br)c2)ncn1
- Efficacy [1]: 41%
- Activity [2]: inactive

SMILES: CCCCCCCCCCCC(=O)Nc1ccnc(C)c1
- Efficacy [1]: -19%
- Activity [2]: inactive

SMILES: O=C(CCCOc1cccc(Br)c1)Nc1ccncc1
- Efficacy [1]: 21%
- Activity [2]: inactive

SMILES: COc1cc(NC(=O)CC(=O)CCCOc2cccc(Br)c2)ccn1
- Efficacy [1]: 40%
- Activity [2]: inactive

SMILES: CCCCCCCCCCCC(=O)Nc1c(F)c(F)nc(F)c1F
- Efficacy [1]: -12%
- Activity [2]: inactive

SMILES: CCCCCCCCCCCC(=O)Nc1ccc2c(c1)c1ccccc1n2CC
- Efficacy [1]: -1%
- Activity [2]: inactive

SMILES: O=C(CCCOc1cccc(Br)c1)Nc1ccnc(C(F)(F)F)c1
- Efficacy [1]: 43%
- Activity [2]: inactive

SMILES: O=C(CCCCCOc1cccc(Br)c1)Nc1ccncn1
- Efficacy [1]: 27%
- Activity [2]: inactive

SMILES: Cc1cccc(OCCCCCC(=O)Nc2ccnc(C(F)(F)F)c2)c1
- Efficacy [1]: 81%
- Activity [2]: inactive
